Laboratory results taken from ChEMBL document CHEMBL1123109, “Alkyl esters of 3-adenin-9-yl-2-hydroxypropanoic acid: a new class of broad-spectrum antiviral agents” (1985).
Converted amounts (≈) assume the structure as drawn.

Key:
Format in all cases: functional
[1] = system: Vesicular stomatitis virus; assay: Inhibition of Vesicular stomatitis virus induced cytopathicity in BS-C-1 cells.
Method in brief: (§1)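 Vesicular stomatitis virus was inoculated at 100 CCID50 (100× the dose infecting 50% of cells) in each cell type: human embryonic skin-muscle fibroblasts, LR-strain trisomy-21 fibroblasts, HEp-2, CV-1, BS-C-1, Balb/3T3, RK13, human kidney, HeLa and Vero. CPE was read at 1–2 days in every cell type, once complete in untreated infected controls. The MIC is the concentration giving a 50% reduction in cytopathogenicity.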

[2] = system: Vesicular stomatitis virus; assay: Inhibition of Vesicular stomatitis virus induced cytopathicity in PRK cells.
Sindbis virus = assay: Inhibition of Sindbis virus induced cytopathicity in vero cells.
Human respirovirus 3 = assay: Inhibition of parainfluenza virus-3 induced cytopathicity in vero cells.
PRK = assay: Cytotoxic concentration against PRK cells.; conditions: Oryctolagus cuniculus
Method in brief: (§2)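 Uninfected cells were incubated with compound for the same duration as the matching antiviral assay. The minimum cytotoxic concentration is the lowest one causing a microscopically detectable change in normal cell morphology.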

[3] = system: Vesicular stomatitis virus; assay: Inhibition of Vesicular stomatitis virus induced cytopathicity in BALB/3T3 cells.; conditions: in Mus musculus; method in brief: as §1
[4] = system: Vesicular stomatitis virus; assay: Inhibition of Vesicular stomatitis virus induced cytopathicity in HEp-2 cells.; method in brief: as §1
Vero = assay: Cytotoxic concentration against Vero cells.; conditions: Chlorocebus sabaeus; method in brief: as §2
Coxsackievirus B4 = assay: Inhibition of Coxsackie B4 virus induced cytopathicity in HeLa cells.; conditions: Enterovirus B
Poliovirus 1 = assay: Inhibition of polio virus 1 induced cytopathicity in HeLa cells.; conditions: Enterovirus C
Measles morbillivirus = assay: Inhibition of Measles virus induced cytopathicity in vero cells.
HeLa = assay: Cytotoxic concentration against HeLa cells.; conditions: Homo sapiens; method in brief: as §2
[5] = system: Vesicular stomatitis virus; assay: Inhibition of Vesicular stomatitis virus induced cytopathicity in CV-1 cells.; method in brief: as §1
Oryctolagus cuniculus [6] = species: Oryctolagus cuniculus; assay: Inhibitory effects on DNA, RNA, and Protein synthesis in rabbit kidney cells was evaluated for incorporation of [methyl-3H]dThd]; conditions: read-out: ID50 (the source's name)
[7] = system: Mammalian orthoreovirus 1; assay: Inhibition of Reo virus-1 induced cytopathicity in vero cells.
HK = assay: Minimum inhibitory concentration which is required to reduce virus-induced cytopathogenicity by 50% against Vesicular stomatitis virus in human kidney,; method in brief: as §1
[8] = system: Vesicular stomatitis virus; assay: Inhibition of Vesicular stomatitis virus induced cytopathicity in Vero cells.; method in brief: as §1
[9] = system: Vesicular stomatitis virus; assay: Inhibition of Vesicular stomatitis virus induced cytopathicity in RK13 cells.; method in brief: as §1
[10] = system: Vesicular stomatitis virus; assay: Inhibition of Vesicular stomatitis virus induced cytopathicity in E6SM cells.; method in brief: as §1
[11] = system: Vesicular stomatitis virus; assay: Inhibition of Vesicular stomatitis virus induced cytopathicity in HeLa cells.; method in brief: as §1
Vaccinia virus = assay: Inhibition of Vaccinia virus induced cytopathicity in PRK cells.; conditions: Orthopoxvirus vaccinia
Human alphaherpesvirus 1 = assay: Inhibition of HSV-1 induced cytopathicity in PRK cells.
Oryctolagus cuniculus [12] = species: Oryctolagus cuniculus; assay: Inhibitory effects on DNA, RNA, and Protein synthesis in rabbit kidney cells was evaluated for incorporation of [5-3H]-Urd; conditions: read-out: ID50 (the source's name)
[13] = system: Vesicular stomatitis virus; assay: Inhibition of Vesicular stomatitis virus induced cytopathicity in T-21 cells.; method in brief: as §1
Oryctolagus cuniculus [14] = species: Oryctolagus cuniculus; assay: Inhibitory effects on DNA, RNA, and Protein synthesis in rabbit kidney cells was evaluated for incorporation of [4,5-3H]leucine; conditions: read-out: ID50 (the source's name)

Structure (SMILES) | MIC [1] | MIC [2] | MIC (Sindbis virus) | MIC (Human respirovirus 3) | MCC (PRK) | MIC [3] | MIC [4] | MCC (Vero) | MIC (Coxsackievirus B4) | MIC (Poliovirus 1) | MIC (Measles morbillivirus) | MCC (HeLa) | MIC [5] | MIC [7] | MIC (HK) | MIC [8] | MIC [9] | MIC [10] | MIC [11] | MIC (Vaccinia virus) | also measured
CCCCCOC(=O)C(O)Cn1cnc2c(N)ncnc21 (centres undefined) | 100 µg/mL (≈ 341 µM) | 10 µg/mL (≈ 34.1 µM) | 200 µg/mL (≈ 682 µM) | 70 µg/mL (≈ 239 µM) | 200 µg/mL | > 200 µg/mL | 2 µg/mL (≈ 6.82 µM) | 200 µg/mL | > 400 µg/mL | > 400 µg/mL | 70 µg/mL (≈ 239 µM) | > 400 µg/mL | 300 µg/mL (≈ 1020 µM) | 30 µg/mL (≈ 102 µM) | 20 µg/mL (≈ 68.2 µM) | 20 µg/mL (≈ 68.2 µM) | 100 µg/mL (≈ 341 µM) | 3 µg/mL (≈ 10.2 µM) | 10 µg/mL (≈ 34.1 µM) | 70 µg/mL (≈ 239 µM) | IC50 (Oryctolagus cuniculus [6]): 151 µg/mL (≈ 515 µM); MIC (Human alphaherpesvirus 1): > 200 µg/mL; IC50 (Oryctolagus cuniculus [12]): 21 µg/mL (≈ 71.6 µM); MIC [13]: 1 µg/mL (≈ 3.41 µM); IC50 (Oryctolagus cuniculus [14]): 215 µg/mL (≈ 733 µM)
CCOC(=O)C(O)Cn1cnc2c(N)ncnc21 (centres undefined) | > 400 µg/mL | 1 µg/mL (≈ 3.98 µM) | > 400 µg/mL | 20 µg/mL (≈ 79.6 µM) | > 400 µg/mL | > 400 µg/mL | 7 µg/mL (≈ 27.9 µM) | > 400 µg/mL | > 400 µg/mL | > 400 µg/mL | 20 µg/mL (≈ 79.6 µM) | > 400 µg/mL | > 400 µg/mL | 40 µg/mL (≈ 159 µM) | 200 µg/mL (≈ 796 µM) | 400 µg/mL (≈ 1590 µM) | 2 µg/mL (≈ 7.96 µM) | 7 µg/mL (≈ 27.9 µM) | 4 µg/mL (≈ 15.9 µM) | 3 µg/mL (≈ 11.9 µM) | MIC (Human alphaherpesvirus 1): > 400 µg/mL; MIC [13]: 1 µg/mL (≈ 3.98 µM)
Nc1ncnc2c1ncn2CC(O)C(=O)OCc1ccco1 (centres undefined) | > 40 µg/mL | 15 µg/mL (≈ 49.5 µM) | > 40 µg/mL | 15 µg/mL (≈ 49.5 µM) | 40 µg/mL | > 40 µg/mL | 4 µg/mL (≈ 13.2 µM) | 40 µg/mL | > 40 µg/mL | > 40 µg/mL | > 40 µg/mL | 40 µg/mL | > 40 µg/mL | 30 µg/mL (≈ 98.9 µM) | > 40 µg/mL | > 40 µg/mL | > 40 µg/mL | 40 µg/mL (≈ 132 µM) | 7 µg/mL (≈ 23.1 µM) | 10 µg/mL (≈ 33 µM) | MIC (Human alphaherpesvirus 1): > 40 µg/mL; MIC [13]: 7 µg/mL (≈ 23.1 µM)
CC(C)OC(=O)C(O)Cn1cnc2c(N)ncnc21 (centres undefined) | > 400 µg/mL | 3 µg/mL (≈ 11.3 µM) | > 400 µg/mL | 70 µg/mL (≈ 264 µM) | > 400 µg/mL | > 400 µg/mL | 7 µg/mL (≈ 26.4 µM) | > 400 µg/mL | > 400 µg/mL | > 400 µg/mL | 150 µg/mL (≈ 565 µM) | > 400 µg/mL | > 400 µg/mL | 40 µg/mL (≈ 151 µM) | 300 µg/mL (≈ 1130 µM) | 200 µg/mL (≈ 754 µM) | 1 µg/mL (≈ 3.77 µM) | 3 µg/mL (≈ 11.3 µM) | 30 µg/mL (≈ 113 µM) | 3 µg/mL (≈ 11.3 µM) | MIC (Human alphaherpesvirus 1): > 400 µg/mL; MIC [13]: 1 µg/mL (≈ 3.77 µM)
Nc1ncnc2c1ncn2CC(O)C(=O)OC1CCCCC1 (centres undefined) | 40 µg/mL (≈ 131 µM) | 1 µg/mL (≈ 3.28 µM) | > 100 µg/mL | > 40 µg/mL | 100 µg/mL | 70 µg/mL (≈ 229 µM) | 2 µg/mL (≈ 6.55 µM) | 100 µg/mL | > 100 µg/mL | > 100 µg/mL | 15 µg/mL (≈ 49.1 µM) | 100 µg/mL | > 200 µg/mL | 7 µg/mL (≈ 22.9 µM) | > 200 µg/mL | > 100 µg/mL | 70 µg/mL (≈ 229 µM) | 7 µg/mL (≈ 22.9 µM) | 30 µg/mL (≈ 98.3 µM) | 3 µg/mL (≈ 9.83 µM) | MIC (Human alphaherpesvirus 1): 100 µg/mL (≈ 328 µM); MIC [13]: 1 µg/mL (≈ 3.28 µM)
COCCOC(=O)C(O)Cn1cnc2c(N)ncnc21 (centres undefined) | > 400 µg/mL | 7 µg/mL (≈ 24.9 µM) | > 400 µg/mL | 300 µg/mL (≈ 1070 µM) | > 400 µg/mL | > 400 µg/mL | 7 µg/mL (≈ 24.9 µM) | > 400 µg/mL | > 400 µg/mL | > 400 µg/mL | 400 µg/mL (≈ 1420 µM) | > 400 µg/mL | > 400 µg/mL | 70 µg/mL (≈ 249 µM) | > 400 µg/mL | 300 µg/mL (≈ 1070 µM) | 70 µg/mL (≈ 249 µM) | 7 µg/mL (≈ 24.9 µM) | 20 µg/mL (≈ 71.1 µM) | 30 µg/mL (≈ 107 µM) | MIC (Human alphaherpesvirus 1): > 400 µg/mL; MIC [13]: 15 µg/mL (≈ 53.3 µM)
CCC(C)OC(=O)C(O)Cn1cnc2c(N)ncnc21 (centres undefined) | > 400 µg/mL | 1 µg/mL (≈ 3.58 µM) | 300 µg/mL (≈ 1070 µM) | 200 µg/mL (≈ 716 µM) | > 400 µg/mL | > 400 µg/mL | 7 µg/mL (≈ 25.1 µM) | > 400 µg/mL | > 400 µg/mL | > 400 µg/mL | 40 µg/mL (≈ 143 µM) | > 400 µg/mL | > 400 µg/mL | 70 µg/mL (≈ 251 µM) | > 400 µg/mL | 150 µg/mL (≈ 537 µM) | 15 µg/mL (≈ 53.7 µM) | 1 µg/mL (≈ 3.58 µM) | 30 µg/mL (≈ 107 µM) | 3 µg/mL (≈ 10.7 µM) | MIC (Human alphaherpesvirus 1): > 400 µg/mL; MIC [13]: 1 µg/mL (≈ 3.58 µM)
CC(C)(C)OC(=O)C(O)Cn1cnc2c(N)ncnc21 (centres undefined) | > 400 µg/mL | 150 µg/mL (≈ 537 µM) | > 400 µg/mL | 150 µg/mL (≈ 537 µM) | > 400 µg/mL | > 400 µg/mL | 40 µg/mL (≈ 143 µM) | > 400 µg/mL | > 400 µg/mL | > 400 µg/mL | 150 µg/mL (≈ 537 µM) | > 400 µg/mL | > 400 µg/mL | 150 µg/mL (≈ 537 µM) | > 400 µg/mL | > 400 µg/mL | 30 µg/mL (≈ 107 µM) | 150 µg/mL (≈ 537 µM) | 150 µg/mL (≈ 537 µM) | 150 µg/mL (≈ 537 µM) | MIC (Human alphaherpesvirus 1): > 400 µg/mL; MIC [13]: 15 µg/mL (≈ 53.7 µM)
